In ChEMBL document CHEMBL1157562, “Piperazinyl glutamate pyridines as potent orally bioavailable P2Y12 antagonists for inhibition of platelet aggregation” (J Med Chem, 2010):

Columns and labels:
P2Y purinoceptor 12 = P2Y purinoceptor 12 (Homo sapiens, UniProt Q9H244); experiment: Displacement of [33P]ADP from human recombinant P2Y12 receptor expressed in CHO cells; format: cell-based
Outline: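 Washed membranes from CHO cells expressing synthetic human P2Y12, incubated 1 h at room temperature with 0.2 nM 33P-MeSADP in 50 mM Tris/100 mM NaCl/1 mM EDTA. Compound was tested as a 7-point 3-fold series in triplicate. Nonspecific binding was defined with 300 nM 2-MeSADP, followed by filtration.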

[1] = Antiplatelet aggregation activity against adenosine diphosphate-induced human platelet rich plasma assessed as inhibition of platelet aggregation by turbidimetric method; format: functional; conditions: Homo sapiens, Platelet, Plasma
Outline: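 Human PRP, prepared by two-step centrifugation and adjusted to 330 000 platelets/μL with PPP. Compound was preincubated 5 min at 37 °C in 0.5% DMSO, then 20 μM ADP was added. OD626 was read kinetically for 15 min at 37 °C with mixing between reads.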

Platelet = experiment: Relative potency, ratio of IC50 for drug to IC50 for AZD-6140 for platelet aggregation in human platelet rich plasma; format: functional

Sequence of P2Y purinoceptor 12 (Q9H244 whole entry): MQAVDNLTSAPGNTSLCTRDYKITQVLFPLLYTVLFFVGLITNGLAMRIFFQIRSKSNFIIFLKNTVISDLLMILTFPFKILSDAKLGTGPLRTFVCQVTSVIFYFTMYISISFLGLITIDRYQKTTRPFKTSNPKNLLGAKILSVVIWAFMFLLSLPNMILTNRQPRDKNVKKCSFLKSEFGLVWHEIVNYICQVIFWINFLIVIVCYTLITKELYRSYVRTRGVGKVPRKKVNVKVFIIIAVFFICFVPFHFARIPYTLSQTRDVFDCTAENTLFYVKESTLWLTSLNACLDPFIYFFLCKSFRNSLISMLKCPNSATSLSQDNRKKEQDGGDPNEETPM

| SMILES | Ki (P2Y purinoceptor 12) [µM] | IC50 [1] [µM] | Ratio IC50 (Platelet) |
| --- | --- | --- | --- |
| CCCCCOC(=O)N1CCN(C(=O)[C@H](CCC(=O)O)NC(=O)c2cc(CCC(=O)N3CCOCC3)cc(-c3ccccc3)n2)CC1 | 0.0037 | 3.1 | 2.4 |
| CCCCCOC(=O)N1CCN(C(=O)[C@H](CCC(=O)O)NC(=O)c2cc(C(=O)NCCC)cc(-c3ccccc3)n2)CC1 | 0.011 | 12 | 20 |
| CCCCCOC(=O)N1CCN(C(=O)[C@H](CCC(=O)O)NC(=O)c2cc(C(=O)N(C)C3CCN(C)CC3)cc(-c3ccccc3)n2)CC1 | 0.011 | 0.35 | 0.83 |
| CCCCCOC(=O)N1CCN(C(=O)[C@H](CCC(=O)O)NC(=O)c2cc(NC(=O)CN(C)C)cc(-c3ccccc3)n2)CC1 | 0.0041 | 5.6 | 6.4 |
| CCCCOC(=O)N1CCN(C(=O)[C@H](CCC(=O)O)NC(=O)c2cc(O)cc(-c3ccccc3)n2)CC1 | 0.031 | 8.8 | 9.7 |
| CCCCOC(=O)N1CCN(C(=O)[C@H](CCC(=O)O)NC(=O)c2cc(OCCO)cc(-c3ccccc3)n2)CC1 | 0.02 | 7.9 | 5.1 |
| CCCCCOC(=O)N1CCN(C(=O)[C@H](CCC(=O)O)NC(=O)c2cc(CCCCOC)cc(-c3ccccc3)n2)CC1 | 0.0083 | 4.2 | 4.5 |
| CCCCCOC(=O)N1CCN(C(=O)[C@H](CCC(=O)O)NC(=O)c2cc(OCC3CCN(S(=O)(=O)CC)CC3)cc(-c3ccccc3)n2)CC1 | 0.0074 | 2.8 | 1.9 |
| CCCCOC(=O)N1CCN(C(=O)[C@H](CCC(=O)O)NC(=O)c2cc(OCC3CCNCC3)cc(-c3ccccc3)n2)CC1 | 0.0042 | 0.21 | 0.37 |
| CCCCCCOC(=O)N1CCN(C(=O)[C@H](CCC(=O)O)NC(=O)c2cc(O)cc(-c3ccccc3)n2)CC1 | 0.02 | 21 | 21 |
| CCCCCOC(=O)N1CCN(C(=O)[C@H](CCC(=O)O)NC(=O)c2cc(N3CCC(OC)CC3)cc(-c3ccccc3)n2)CC1 | 0.015 | 3.9 | 3 |
| CCCCCOC(=O)N1CCN(C(=O)[C@H](CCC(=O)O)NC(=O)c2cc(OCC)cc(-c3ccccc3)n2)CC1 | 0.0079 | 17 | 23 |
| CCCCOC(=O)N1CCN(C(=O)[C@H](CCC(=O)O)NC(=O)c2cc(OC(=O)N(C)C)cc(-c3ccccc3)n2)CC1 | 0.002 | 1.1 | 1.1 |
| CCCCCOC(=O)N1CCN(C(=O)[C@H](CCC(=O)O)NC(=O)c2cc(C(=O)NC3CCOCC3)cc(-c3ccccc3)n2)CC1 | 0.0046 | 5.6 | 10 |
| CCCCOC(=O)N1CCN(C(=O)[C@H](CCC(=O)O)NC(=O)c2cc(OC3CCCNC3)cc(-c3ccccc3)n2)CC1 (some centres not stated) | 0.0069 | 3.9 | 1.8 |
| CCOC(=O)N1CCN(C(=O)[C@H](CCC(=O)O)NC(=O)c2cc(OCC)cc(-c3ccccc3)n2)CC1 | 0.094 | 31 | 44 |
| CCCCCOC(=O)N1CCN(C(=O)[C@H](CCC(=O)O)NC(=O)c2cc(OCC3CCN(C(=O)C(F)(F)F)CC3)cc(-c3ccccc3)n2)CC1 | 0.0045 | 3.5 | 4.8 |
| CCCCOC(=O)N1CCN(C(=O)[C@H](CCC(=O)O)NC(=O)c2cc(OCC3CCN(CCOC)CC3)cc(-c3ccccc3)n2)CC1 | 0.0053 | 0.62 | 0.53 |
| CCCCCOC(=O)N1CCN(C(=O)[C@H](CCC(=O)O)NC(=O)c2cc(OC(=O)N3CCC(OCC)CC3)cc(-c3ccccc3)n2)CC1 | 0.006 | 0.59 | 1.2 |
| CCCCCCOC(=O)N1CCN(C(=O)[C@H](CCC(=O)O)NC(=O)c2cc(OCCO)cc(-c3ccccc3)n2)CC1 | 0.018 | 21 | 13 |
| CCCCCOC(=O)N1CCN(C(=O)[C@H](CCC(=O)O)NC(=O)c2cc(OC3CCNCC3)cc(-c3ccccc3)n2)CC1 | 0.0035 | 0.5 | 0.64 |
| CCCCCOC(=O)N1CCN(C(=O)[C@H](CCC(=O)O)NC(=O)c2cc(OC3CCN(C)CC3)cc(-c3ccccc3)n2)CC1 | 0.005 | 1.8 | 1.8 |
| CCCCOC(=O)N1CCN(C(=O)[C@H](CCC(=O)O)NC(=O)c2cc(OCCCCO)cc(-c3ccccc3)n2)CC1 | 0.0049 | 4.5 | 6.7 |
| CCCCOC(=O)N1CCN(C(=O)[C@H](CCC(=O)O)NC(=O)c2cc(OC3CCN(C(=O)COC)CC3)cc(-c3ccccc3)n2)CC1 | 0.0024 | 0.52 | 0.78 |
| CCCCOC(=O)N1CCN(C(=O)[C@H](CCC(=O)O)NC(=O)c2cc(OCC3CCN(C(=O)C(F)(F)F)CC3)cc(-c3ccccc3)n2)CC1 | 0.01 | 3 | 2.8 |

| SMILES | Ki (P2Y purinoceptor 12) [µM] | IC50 [1] [µM] | Ratio IC50 (Platelet) |
| --- | --- | --- | --- |
| CCCCOC(=O)N1CCN(C(=O)[C@H](CCC(=O)O)NC(=O)c2cc(OC3CCNC3)cc(-c3ccccc3)n2)CC1 (some centres not stated) | 0.0037 | 2.6 | 1.3 |
| CCCCCOC(=O)N1CCN(C(=O)[C@H](CCC(=O)O)NC(=O)c2cc(CCCOC)cc(-c3ccccc3)n2)CC1 | 0.0084 | 5 | 6.6 |
| CCCCCOC(=O)N1CCN(C(=O)[C@H](CCC(=O)O)NC(=O)c2cc(OC3CCN(C(=O)OCC)CC3)cc(-c3ccccc3)n2)CC1 | 0.0065 | 8.2 | 8.1 |
| CCCCCCOC(=O)N1CCN(C(=O)[C@H](CCC(=O)O)NC(=O)c2cc(OCCCC)cc(-c3ccccc3)n2)CC1 | 0.089 | 97 | 65 |
| CCCCCOC(=O)N1CCN(C(=O)[C@H](CCC(=O)O)NC(=O)c2cc(CCCO)cc(-c3ccccc3)n2)CC1 | 0.0038 | 1.9 | 2.6 |
| CCCCCOC(=O)N1CCN(C(=O)[C@H](CCC(=O)O)NC(=O)c2cc(C(=O)N3CCCCC3)cc(-c3ccccc3)n2)CC1 | 0.0028 | 0.91 | 2.2 |
| CCCCOC(=O)N1CCN(C(=O)[C@H](CCC(=O)O)NC(=O)c2cc(OCC3CCCNC3)cc(-c3ccccc3)n2)CC1 (some centres not stated) | 0.0037 | 1.2 | 0.57 |
| CCCCCOC(=O)N1CCN(C(=O)[C@H](CCC(=O)O)NC(=O)c2cc(OC3CCN(S(=O)(=O)CC)CC3)cc(-c3ccccc3)n2)CC1 | 0.0051 | 5.3 | 5 |
| CCOC(=O)N1CCN(C(=O)[C@H](CCC(=O)O)NC(=O)c2cc(OCCCCO)cc(-c3ccccc3)n2)CC1 | 0.132 | 13 | 13 |
| CCCCCOC(=O)N1CCN(C(=O)[C@H](CCC(=O)O)NC(=O)c2cc(OC3CCN(C(=O)C(F)(F)F)CC3)cc(-c3ccccc3)n2)CC1 | 0.019 | 4.7 | 4.4 |
| CCOC(=O)N1CCN(C(=O)[C@H](CCC(=O)O)NC(=O)c2cc(OCCCOC)cc(-c3ccccc3)n2)CC1 | 0.069 | 8.2 | 11 |
| CCCCCOC(=O)N1CCN(C(=O)[C@H](CCC(=O)O)NC(=O)c2cc(NCCC)cc(-c3ccccc3)n2)CC1 | 0.012 | 13 | 14 |
| CCCCOC(=O)N1CCN(C(=O)[C@H](CCC(=O)O)NC(=O)c2cc(OCC3CCOCC3)cc(-c3ccccc3)n2)CC1 | 0.011 | 2.3 | 3.6 |
| CCCCCCOC(=O)N1CCN(C(=O)[C@H](CCC(=O)O)NC(=O)c2cc(N3CCC(N)CC3)cc(-c3ccccc3)n2)CC1 | 0.0033 | 2.4 | 3.4 |
| CCCCCOC(=O)N1CCN(C(=O)[C@H](CCC(=O)O)NC(=O)c2cc(OC(=O)N3CCCCC3)cc(-c3ccccc3)n2)CC1 | 0.011 | 2.1 | 1.3 |
| CCOC(=O)N1CCN(C(=O)[C@H](CCC(=O)O)NC(=O)c2cc(N(C)CCO)cc(-c3ccccc3)n2)CC1 | 0.087 | 57 | 26 |
| CCCCCOC(=O)N1CCN(C(=O)[C@H](CCC(=O)O)NC(=O)c2cc(C(=O)N(C)CC)cc(-c3ccccc3)n2)CC1 | 0.0026 | 0.58 | 1.3 |
| CCCCOC(=O)N1CCN(C(=O)[C@H](CCC(=O)O)NC(=O)c2cc(OCC3CCCCN3)cc(-c3ccccc3)n2)CC1 (some centres not stated) | 0.011 | 1.8 | 2 |
| CCCCCOC(=O)N1CCN(C(=O)[C@H](CCC(=O)O)NC(=O)c2cc(C(=O)N3CCN(C(C)=O)CC3)cc(-c3ccccc3)n2)CC1 | 0.0017 | 0.32 | 0.48 |
| CCCCCOC(=O)N1CCN(C(=O)[C@H](CCC(=O)O)NC(=O)c2cc(C(=O)NC)cc(-c3ccccc3)n2)CC1 | 0.01 | 6.8 | 9.7 |
| CCCCOC(=O)N1CCN(C(=O)[C@H](CCC(=O)O)NC(=O)c2cc(OCCC3CCNCC3)cc(-c3ccccc3)n2)CC1 | 0.003 | 0.46 | 0.45 |
| CCCCCOC(=O)N1CCN(C(=O)[C@H](CCC(=O)O)NC(=O)c2cc(NC(=O)CN3CCN(C)CC3)cc(-c3ccccc3)n2)CC1 | 0.0023 | 4.3 | 4.1 |
| CCOC(=O)N1CCN(C(=O)[C@H](CCC(=O)O)NC(=O)c2cc(N3CCC(CO)CC3)cc(-c3ccccc3)n2)CC1 | 0.054 | 19 | 22 |
| CCCCCOC(=O)N1CCN(C(=O)[C@H](CCC(=O)O)NC(=O)c2cc(OCCO)cc(-c3ccccc3)n2)CC1 | 0.031 | 12 | 10 |
